Structures are written as SMILES. Entries after “also recorded” stand apart in the source; their conditions may differ.

The source of these data is publication PMC10757425 (Toxicology, 2023).

A short description of data set [1]: OH-PCB disposition in serum and tissues by GC-MS/MS. The data set is classed as in vivo, Sprague-Dawley rats. To be noted: for detection in serum, brain, liver, and lung / rank order of levels across serum and tissues: male rats, 28 days of 4-52 implant exposure. In short, it runs like this:
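Male Sprague-Dawley rats received a subcutaneous polymeric implant (1.3 ± 0.1 mg/g body weight) on the back at PND 28, loaded at 0, 1, 5 or 10% (w/w) test compound, for 28 days. Tissues (n=8/group) were homogenized in 2-propanol and liquid-liquid extracted, with surrogate-recovery and internal-standard correction. LOD came from sham tissues (mean + t0.01 × SD).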

Data set [2] in a line: In vivo exposure dosimetry: 4-52 remaining in retrieved subcutaneous implants. Details: species or system Sprague-Dawley rats. To be noted: for In vivo exposure: 4-52 remaining in the implant / In vivo exposure: 4-52 remaining in the implant (%): subcutaneous implant, 28 days, male rats. In short, it runs like this:
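Male rats carried s.c. implants (0, 1, 5 or 10% w/w; 1.3 ± 0.1 mg/g bw) from PND 28 for 28 days. Retrieved implants were dissolved in 10 mL DCM, diluted 3-fold and read by UV/Vis at 285 nm against a matrix-matched calibration curve. Internal dose was taken as total load minus remaining amount, assuming 100% bioavailability.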

Data set [3] is described as follows: In vitro release from polymeric implants. To be noted: after 28 days.
The test system of data set [4] is Sprague-Dawley rats. In words: Histopathology. Format: in vivo. To be noted: for prevalence of minimal liver inflammation (% of evaluated slides): sham 37.5%. In short, it runs like this: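 After 28 days of implant exposure, brain, accessory lobe of right lung and left lateral liver lobe were formalin-fixed and H&E stained (8 rats/group, 2 per cohort, random). A veterinary pathologist scored brain regions (prefrontal cortex, striatum, hippocampus, cerebellum) and lung and liver for inflammation (any immune cells), hemorrhage, edema, necrosis, apoptosis and morphology. Brain was also scored for gliosis; lung and liver for extramedullary hematopoiesis.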

Data set [5] has as its system Sprague-Dawley rats. Put plainly: Open Field Test. The data set is classed as in vivo. To be noted: between the groups at any time epoch, two-way ANOVA. In a few lines: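 Implant-exposed rats (n=15/group) were tested blind during exposure days 24–28. The opaque rectangular arena (~5000 cm2, 50 cm walls) was divided into central and outer zones. Each rat started in the center and explored freely for 30 min on two consecutive days. Overhead video tracking recorded distance travelled in 5-min epochs. Analysis: two-way ANOVA.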

The test system of data set [6] is Sprague-Dawley rats. Put plainly: Y-maze. Format: in vivo.
Data set [7] concerns Sprague-Dawley rats. Put plainly: Hole Board Test. Format: in vivo. In short, it runs like this: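 Implant-exposed rats (n=15/group) were tested blind on exposure days 24–28. Each rat was released centrally for 5 min. Distance and head dips (ears passing through a hole) were video-tracked. Analysis: one-way ANOVA with Fisher's LSD; mean ± SD.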
A short description of data set [8]: General toxicity assessment. Format: in vivo, Sprague-Dawley rats. In short, it runs like this: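 Rats arrived at 21 days old and were acclimated 7 days. At PND 28, under isoflurane with 1 mg/kg s.c. meloxicam, they received s.c. implants with 0, 1, 5 or 10% w/w test compound (1.3 ± 0.1 mg/g bw), n=15/group. Surgical site and behaviour were checked daily for 5 days. At PND 56, blood was taken by cardiac puncture, rats were perfused with cold PBS and organs harvested.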

In data set [9] the test system is Sprague-Dawley rats. Put plainly: Elevated Plus Maze. The data set is classed as in vivo.
For data set [10] the following is noted: administered orally with corn oil; ref Rostami and Juhasz, 2011; cited from earlier work.
For another data set, the system named is rats. To be noted: developmental exposure via the maternal diet, ref Boix et al., 2010; cited from earlier work.
The conditions of data set [11]: 45-day study, female rats; ref Aqil et al., 2014; cited from earlier work.
For data set [12] the following is noted: rats, dip-coated implants; ref Aqil et al. (2014); cited from earlier work.

Turning to `Oc1cc(Cl)c(-c2cc(Cl)c(O)cc2Cl)cc1Cl` [4,4’-52, 4,4’-dihydroxy-2,2’,5,5’-tetrachlorobiphenyl], in [1] (after 4-52 implant exposure), the “detection in the brain” value was “only found in the medium and high-dose groups”; the “detection in the lung” value was “detected”; the “presence in the serum and liver” value is “present in the serum and liver from all exposure groups”. Besides, in [1], the “detection in serum, brain, liver, and lung” value is listed as “detected”; the “rank order of levels across serum and tissues” value was “serum > lung > liver > brain”.

Regarding `Oc1cc(Cl)c(-c2cc(Cl)ccc2Cl)cc1Cl` [4-52, 2,2’,5,5’-tetrachlorobiphenyl-4-ol], the “In vivo exposure: 4-52 remaining in the implant” value in data set [2] (High group, 10% load) is 0.80 ± 0.40 mg; in [2] (Low group, 1% load) it was 0.06 ± 0.02 mg; in data set [2] (Medium group, 5% load), 0.40 ± 0.20 mg. Moreover, the “In vivo exposure: 4-52 remaining in the implant (%)” value was 6.9 ± 3.1% in data set [2] (High group, 10% load); 5.8 ± 2.3% in [2] (Low group, 1% load); 6.3 ± 2.8% in data set [2] (Medium group, 5% load). Also, in [2] (after 28 days of exposure, range over loads), the “4-52 left in the implants after in vivo exposure” value is given as 5.8-6.9%. The “In vitro release: 4-52 remaining in the implant (%)” value amounted to 5.2 ± 1.1% in data set [3] (High group, 10% load); 3.4 ± 0.9% in [3] (Low group, 1% load); 2.9 ± 1.8% in data set [3] (Medium group, 5% load). For the same compound, the “histopathological evaluation of brain and lung” value in the data set with Sprague-Dawley rats [4] (exposed or sham rats, 28 days) is “no overt treatment-specific lesions”. Also, the “prevalence of minimal liver inflammation (% of evaluated slides)” value in the data set on Sprague-Dawley rats [4] (high dose group) is listed as 75%; in the data set with Sprague-Dawley rats [4] (low dose group), 12.5%; in the data set on Sprague-Dawley rats [4] (medium dose group), 25%. The “Open Field Test locomotor activity (travel distance) in 5 min epochs over 30 min” value in the data set with Sprague-Dawley rats [5] is reported as “no significant differences; also recorded: not altered”. Moreover, in the data set with Sprague-Dawley rats [6] (all exposure groups, one-way ANOVA, p = 0.262), the “Y-maze percentage of spontaneous alternation” value was “no significant changes; also recorded: did not affect”. Further, the “Y-maze total distance traveled” value in the data set on Sprague-Dawley rats [6] (all exposure groups, one-way ANOVA, p = 0.300) is recorded as “no significant changes”; in the data set on Sprague-Dawley rats [6] (medium-exposed group vs sham, post hoc Fisher’s LSD, p = 0.067) it was “trend to decrease; also recorded: trend of a decrease”. In addition, the “Y-maze number of total entries” value in the data set on Sprague-Dawley rats [6] (all exposure groups, one-way ANOVA, p = 0.342) was “no significant changes”. The “Y-maze total number of entries” value in the data set on Sprague-Dawley rats [6] (medium-exposed group vs sham, post hoc Fisher’s LSD, p = 0.087) is recorded as “trend to decrease; also recorded: trend of a decrease”. In addition, the “Hole Board Test total distance traveled” value in the data set on Sprague-Dawley rats [7] (exposed vs sham groups, one-way ANOVA, p = 0.297) is recorded as “no significant differences”; with Sprague-Dawley rats [7] (medium-exposed rats, post hoc Fisher’s LSD, p = 0.071) it was “slightly reduced; also recorded: trend of a decrease”. For the same compound, in the data set on Sprague-Dawley rats [7] (exposed vs sham groups, one-way ANOVA, p = 0.433), the “Hole Board Test number of head dipping” value is recorded as “no significant differences; also recorded: did not affect”. The “levels in serum and tissues versus 4-52 dose” value in data set [1] (all compartments) is on record as “increased with increasing 4-52 doses”. The “detection in serum, brain, liver, and lung” value in data set [1] was “detected”. Also, the “rank order of levels across serum and tissues” value in data set [1] is “serum >> liver > lung > brain”. Besides, the implantation site entry in data set [8] (end of 28-day study) was “no signs of adverse effects”. Moreover, the “adverse outcomes throughout the study” value in [8] (implants with 0, 1, 5 or 10% of 4-52, 28 days) is “No adverse outcomes”. For the same compound, in data set [8] (implants with 1, 5, 10% 4-52 vs sham, 28 days), the body weight gain result is recorded as “No significant differences”. Besides, in data set [8] (subcutaneous 4-52 exposure, 28 days), the other organ weights result is recorded as “no significant effects; also recorded: no other organ weights were affected”. For the same compound, the “relative liver weight (% of body weight)” value in data set [8] (subcutaneous 4-52 exposure, 28 days, p < 0.001) is listed as “decreased dose-dependently; also recorded: significant decrease”. Besides, the “Elevated Plus Maze time in the open arm” value with Sprague-Dawley rats [9] (high group, did not reach statistical significance, p = 0.076) is recorded as “marginally increased”. Also, the “Elevated Plus Maze time in the enclosed arm” value in the data set on Sprague-Dawley rats [9] (high-exposed group vs sham, post hoc Fisher’s LSD, p = 0.043) is on record as “significantly decreased”. The “Elevated Plus Maze distance traveled in the enclosed arm” value in the data set with Sprague-Dawley rats [9] (medium exposed group, post hoc Fisher’s LSD, p = 0.097) was “trend of reduction; also recorded: decreased”.

Consider `Clc1ccc(Cl)c(-c2cc(Cl)ccc2Cl)c1` [PCB 52, 2,2’,5,5’-Tetrachlorobiphenyl], for which the oral bioavailability rate in data set [10] is given as 52.9%. For the same compound, in the data set with rats, the Y-maze performance entry was “did not affect” and the motor coordination result is listed as “impaired”.

For the compound `Clc1ccc(-c2cc(Cl)c(Cl)c(Cl)c2)cc1Cl` [PCB 126], the “released from polymeric implants in vivo” value in [11] is recorded as 49%. The “liver weights compared to sham controls” value in [12] is recorded as “significantly increased”.

For `Clc1cc(Cl)c(-c2cc(Cl)c(Cl)cc2Cl)cc1Cl` [PCB 153], in [11], the “released from polymeric implants in vivo” value was 73%.
